Consider 15 molecules from publication PMC6139374 (Cell, 2018).

The target of data set [1] is FL-Akt1-pThr308/pSer473 (A1) and FL-Akt1-pThr308/2pSer477,Thr479 (A6) (Homo sapiens, UniProt P31749). Briefly: Kinase inhibition assays with Akt inhibitors. Type of data set: biochemical. The note with it: 250 μM ATP, 20 μM GSK3 peptide.
Data set [2] deals with T1, Akt1 PH domain (Homo sapiens, UniProt P31749). The data set can be described thus: Competition binding assay displacing fluorescein-labeled PIP3. The note with it: competition with fluorescein-labeled PIP3. The method in brief:
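Competition format: 50 nM fluorescein-labeled soluble PIP3 with 1 μM Akt PH domain and varied unlabeled soluble phosphoinositide competitor (PIP3 di-C6 or PI(3,4)P2 di-C8). Buffer was 50 mM HEPES pH 7.5, 2 mM DTT, 0.05 mg/ml ovalbumin; incubated 30 min at room temperature, then fluorescence anisotropy read. Sigmoidal fit gave IC50, converted to Ki using free labeled ligand, free PH domain and probe Kd.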

In data set [3] the target is non-C-terminally phosphorylated Akt1 (A2) (Homo sapiens, UniProt P31749). The data set can be described thus: Kinase assay, effect of phosphoinositides on activity. The note with it: 250 μM ATP, 20 μM GSK3 peptide, 10 mM MgCl2. The format is biochemical. A digest of the protocol:
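Also present: 250 μM ATP with 32P-γ-ATP and 20 μM biotinylated GSK3 peptide. Added either 400 μM DOPC vesicles with 5 mol% PIP3 or 20 μM soluble PI(3,4)P2 (di-C8). Product was captured on 30 kDa filters and counted by scintillation; runs done at least twice.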

In the next data set the test system is GSK3 peptide substrate. Briefly: Radiometric kinase assay, steady-state kinetics of semisynthetic Akt1 forms. The following applies: for catalytic efficiency (kcat/Km), fold lower relative to A1: compared with pThr308/pSer473 form A1; for kcat/Km, within fold of that of A2: low kcat/Km, compared with non-C-terminally phosphorylated enzyme A2. Type of data set: biochemical.

Data set [4] has as its target FL-Akt1-pThr308/pSer473 (A1) (Homo sapiens, UniProt P31749). The data set can be described thus: Fluorescence anisotropy binding of soluble PIP3. The following applies: fluorescein-labeled soluble PIP3 (di-C6), 50 nM. A digest of the protocol: (§1)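 Varying concentrations of semisynthetic full-length Akt1 were mixed with 50 nM fluorescein-labeled soluble PIP3 (di-C6). Buffer was 50 mM HEPES pH 7.5, 2 mM DTT, 0.05 mg/ml ovalbumin; incubated 30 min at room temperature. Fluorescence anisotropy was recorded at 23°C.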
For orientation: Polarisation of emitted light reports the rotation of a fluorescent probe.

Data set [5] addresses FL-Akt1-pThr308/non-p C tail (A2) (Homo sapiens, UniProt P31749). The data set can be described thus: Fluorescence anisotropy binding of soluble PIP3. The following applies: stated as nearly identical to the value for A1. A digest of the protocol: as §1
The target in data set [6] is non-phosphorylated FL-Akt1 (A9) (Homo sapiens, UniProt P31749). Briefly: Fluorescence anisotropy binding of soluble PIP3. The note with it: fluorescein-labeled soluble PIP3, 50 nM. A digest of the protocol: as §1
Sequence of non-phosphorylated FL-Akt1 (A9) (P31749 whole entry): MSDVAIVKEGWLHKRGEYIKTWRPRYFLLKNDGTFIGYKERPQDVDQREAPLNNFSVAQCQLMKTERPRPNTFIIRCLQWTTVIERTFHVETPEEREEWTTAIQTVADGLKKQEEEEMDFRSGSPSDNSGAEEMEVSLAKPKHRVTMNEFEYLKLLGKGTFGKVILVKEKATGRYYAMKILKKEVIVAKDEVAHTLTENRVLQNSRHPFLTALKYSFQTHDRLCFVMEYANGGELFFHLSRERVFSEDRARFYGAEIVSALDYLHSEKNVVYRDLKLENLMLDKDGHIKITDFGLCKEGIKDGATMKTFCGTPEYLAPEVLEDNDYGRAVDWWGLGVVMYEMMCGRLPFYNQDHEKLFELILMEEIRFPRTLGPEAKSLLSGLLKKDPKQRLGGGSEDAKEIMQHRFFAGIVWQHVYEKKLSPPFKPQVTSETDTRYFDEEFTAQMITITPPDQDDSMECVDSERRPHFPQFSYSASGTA
In data set [7] the target is FL-Akt1-pThr308, pSer477,pThr479 (A6) (Homo sapiens, UniProt P31749). The data set can be described thus: Fluorescence anisotropy binding of soluble PIP3. A digest of the protocol: as §1
Sequence of FL-Akt1-pThr308, pSer477,pThr479 (A6) (P31749 whole entry, the tested form may be a part): as the sequence (P31749 whole entry) above
Data set [8] addresses T1, Akt1 PH domain. Briefly: Fluorescent binding assay of PIP3 with Mg addition. The following applies: Mg addition up to 10 mM.
Data set [9] deals with pSer477,pThr479 Akt1 (A6) (Homo sapiens, UniProt P31749). Briefly: Kinase assay, effect of PIP3 on activity. Type of data set: biochemical. The following applies: addition of excess soluble PIP3.
Sequence of pSer477,pThr479 Akt1 (A6) (P31749 whole entry): as above
The target in a further data set is Akt1 (human, UniProt P31749 1-480). The data set can be described thus: kinase inhibition assay.
Sequence of Akt1 (P31749 whole entry): as above
The target of data set [10] is non-C-terminally phosphorylated Akt1, C-terminally labeled with fluorescein (human) (UniProt P31749). The data set can be described thus: fluorescence polarisation.

“And” between values parts separate entries of the source, which are not always exact repeats. Equal values may be shown once. Where no end group is shown, it is not given here. Side-chain parts run from the residue outwards. [ ]: non-standard residue; d: D form. Dap = NC[C@H](N)C(=O)O

T1 sequence (P31749 1-121): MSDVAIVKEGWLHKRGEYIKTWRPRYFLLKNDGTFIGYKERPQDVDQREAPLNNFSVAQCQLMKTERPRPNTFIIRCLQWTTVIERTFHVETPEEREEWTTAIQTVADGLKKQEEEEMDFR
Sequence of FL-Akt1-pThr308/pSer473 (A1) and FL-Akt1-pThr308/2pSer477,Thr479 (A6) (P31749 whole entry, the tested form may be a part): as the sequence (P31749 whole entry) above
Sequence of non-C-terminally phosphorylated Akt1 (A2) (P31749 whole entry): as above
Sequence of FL-Akt1-pThr308/pSer473 (A1) (P31749 whole entry): as above
Sequence of FL-Akt1-pThr308/non-p C tail (A2) (P31749 whole entry): as above

As to `CC(C)NC[C@@H](C(=O)N1CCN(c2ncnc3c2[C@H](C)C[C@H]3O)CC1)c1ccc(Cl)cc1` [GDC0068], the “apparent Ki ratio, A6 relative to A1” value in data set [1] (Ki lower for A1, higher for A6) was 8 fold. In the case of `NC1(c2ccc(-c3nc4ccn5c(=O)[nH]nc5c4cc3-c3ccccc3)cc2)CCC1` [MK2206], in [1], the “sensitivity of A6 relative to A1 to the inhibitor” value is “distinct sensitivities”. As to `CCCCCCCC(=O)OC[C@H](COP(=O)(O)O[C@H]1[C@H](O)[C@@H](O)[C@H](OP(=O)(O)O)[C@@H](OP(=O)(O)O)[C@H]1O)OC(=O)CCCCCCC` [soluble PI(3,4)P2], the “binding to Akt1 PH domain” value on Akt1 PH domain [2] is given as “high affinity”. For the same molecule, the “stimulation of enzymatic activity of A2” value in [3] is on record as “did not stimulate”. Turning to “A1: semisynthetic full-length Akt1, pThr308/pSer473”, the “catalytic efficiency, fold larger than that of Asp473 form A4” value in the data set on GSK3 peptide substrate (A1 vs A4) was > 100 fold and 100 fold. Further, the “kcat/Km, fold greater than that of A2” value in the data set on GSK3 peptide substrate (pThr308 set of full-length Akt1, v/[E] vs [ATP]) is listed as “about 500 fold”. As to “A3: full-length Akt1 pSer473 form lacking phosphorylation at Thr308”, the “catalytic efficiency (kcat/Km), fold lower relative to A1” value with GSK3 peptide substrate is recorded as 500 fold. With “A4: full-length Akt1 pThr308, Asp473 form”, in the data set on GSK3 peptide substrate, the “kcat/Km, within fold of that of A2” value is given as at most 3 fold. On to “A5: full-length Akt1 pThr308, triply phosphorylated C-tail form”, for which the “activity, fold more active than A1” value with GSK3 peptide substrate (compared with pSer473 form A1) is listed as ~ 2 fold.

As for “A6: full-length Akt1 pThr308 with pSer477/pThr479”, the “catalytic efficiency (kcat/Km), fold lower relative to A1” value in the data set on GSK3 peptide substrate is 8 fold.

As for “A7: full-length Akt1 pThr308, pSer477 form”, in the data set with GSK3 peptide substrate, the “kcat/Km, within fold of that of A2” value is reported as at most 3 fold. Same read-out and setting: then “A8: full-length Akt1 pThr308, pSer479 form as printed”, with at most 3 fold.

As to “A12: R144A point mutation in the context of pSer473 Akt1”, in the data set with GSK3 peptide substrate, the “catalytic efficiency (kcat/Km), fold lower relative to A1” value is ~ 50 fold. As usually defined, the Kd is the concentration at which binding is half-saturated. A lower Kd goes with a tighter complex. Consider “phosphatidyl inositol 3,4,5-triphosphate [soluble PIP3]”, for which the Kd in data set [4] was about 200 nM; in data set [5], about 200 nM; in data set [6], 90 nM; in data set [7] (fluorescein-labeled soluble PIP3, 50 nM), 800 nM. For the same molecule, the “Kd, fold greater than for A1 or A2” value in [7] (A6 vs A1 or A2, weakened binding) is given as 4 fold. On Akt1 PH domain [8], the “increase of Kd on Mg addition” value was ~ 3 fold. Besides, the “stimulation of enzymatic activity of A2” value in [3] was “did not stimulate”. For the same molecule, the “effect on catalytic activity of A6” value in data set [9] was “minimally impacted”.

B1: GSK3 peptide-ATP conjugate bisubstrate analog (peptide)
chain: GRPRTT[Dap]([Ac-ATP‑γS])FAE
What is called Ki is the equilibrium dissociation constant of an inhibitor or competing ligand from its target. A high value points to weaker binding. On to B1, for which, in the data set with Akt1, the affinity corresponds to a Ki of 3600 nM.

B2: GST-PDK1 (enzyme)
chain: MARTTSQLYDAVPIQSSVVLCSCPSPSMVRTQTESSTPPGIPGGSRQGPAMDGTAAEPRPGAGSLQHAQPPPQPRKKRPEDFKFGKILGEGSFSTVVLARELATSREYAIKILEKRHIIKENKVPYVTRERDVMSRLDHPFFVKLYFTFQDDEKLYFGLSYAKNGELLKYIRKIGSFDETCTRFYTAEIVSALEYLHGKGIIHRDLKPENILLNEDMHIQITDFGTAKVLSPESKQARANSFVGTAQYVSPELLTEKSACKSSDLWALGCIIYQLVAGLPPFRAGNEYLIFQKIIKLEYDFPEKFFPKARDLVEKLLVLDATKRLGCEEMEGYGPLKAHPFFESVTWENLHQQTPPKLTAYLPAMSEDDEDCYGNYDNLLSQFGCMQVSSSSSSHSLSASDTGLPQRSGSNIEQYIHDLDSNSFELDLQFSEDEKRLLLEKQAGGNPWHQFVENNLILKMGPVDKRKGLFARRRQLLLTEGPHLYYVDPVNKVLKGEIPWSQELRPEAKNFKTFFVHTPNRTYYLMDPSGNAHKWCRKIQEVWRQRYQSHPDAAVQ
B2 gave a Kd in [10] of 200 nM.

B3: A16: Δ143-Akt1-pThr308 construct possessing Asp473 (protein, UniProt P31749 1-480, looked up, variant del1-143 S473D)
RAC-alpha …: RVTMNEFEYLKLLGKGTFGKVILVKEKATGRYYAMKILKKEVIVAKDEVAHTLTENRVLQNSRHPFLTALKYSFQTHDRLCFVMEYANGGELFFHLSRERVFSEDRARFYGAEIVSALDYLHSEKNVVYRDLKLENLMLDKDGHIKITDFGLCKEGIKDGATMKTFCGTPEYLAPEVLEDNDYGRAVDWWGLGVVMYEMMCGRLPFYNQDHEKLFELILMEEIRFPRTLGPEAKSLLSGLLKKDPKQRLGGGSEDAKEIMQHRFFAGIVWQHVYEKKLSPPFKPQVTSETDTRYFDEEFTAQMITITPPDQDDSMECVDSERRPHFPQFDYSASGTA
modifications: pThr308
On to B3, for which the “kcat/Km, within fold of each other” value with GSK3 peptide substrate (Δ143-Akt1-pThr308 constructs A15-A18) is at most 3 fold.
